Source: ChEMBL document CHEMBL1124857, “A radiotracer for mapping cholinergic neurons of the brain” (1990)

What was measured:
Mus musculus [1] = species on record: Mus musculus; assay: Percentage dose injected in the whole brain of mouse was determined.; type: functional
Outline: (§1)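 Female CD-1 mice (18–27 g; n = 4 or 5 per tracer) were given the tracer by tail-vein injection under ether anesthesia. Doses were 7.2–10.8 μCi of the 125I-labeled tracer or 5.0 μCi of the 3H-labeled tracer. Mice were killed 4 h later. Tissues were excised, weighed, and counted by gamma or liquid-scintillation counting. Values are % injected dose/g, or % dose in whole brain, normalized to a 25 g mouse.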

Mus musculus [2] = assay: Evaluated for the radiotracer concentration in cerebellum of mouse brain, 4 hr after intravenous injection; type: functional, organism-based; outline: as §1
Mus musculus [3] = assay: Evaluated for the radiotracer concentration in cerebral cortex of mouse brain, 4 hr after intravenous injection; type: functional, organism-based; outline: as §1
Mus musculus [4] = assay: Evaluated for the radiotracer concentration in striatum of mouse brain, 4 hr after intravenous injection; type: functional, organism-based; outline: as §1
[5] = tested as the 125I-labelled form

`[3H]OC1CCCCC1N1CCC(c2ccccc2)CC1` (stereo unspecified) was tested, and the Dose (Mus musculus [1]) was 0.24%.

`O[C@H]1Cc2cccc(I)c2C[C@@H]1N1CCC(c2ccccc2)CC1` was tested, and the Dose/g (Mus musculus [2]; [5]) was 0.06%, the Dose/g (Mus musculus [3]; [5]) was 0.12% and the Dose/g (Mus musculus [4]; [5]) was 0.26%.

For `OC1CCCCC1N1CCC(c2ccccc2)CC1` (stereo unspecified), the Dose/g (Mus musculus [2]; tested as the 3H-labelled form) was 0.1%, the Dose/g (Mus musculus [3]; tested as the 3H-labelled form) was 0.42% and the Dose/g (Mus musculus [4]; tested as the 3H-labelled form) was 0.4%.

Work on `OC1Cc2cccc(I)c2CC1N1CCC(c2ccccc2)CC1` (racemic) yielded a Dose/g (Mus musculus [2]; [5]) of 0.2%, a Dose/g (Mus musculus [3]; [5]) of 1.17% and a Dose/g (Mus musculus [4]; [5]) of 3.29%.

Work on `OC1Cc2cccc([125I])c2CC1N1CCC(c2ccccc2)CC1` (racemic) yielded a Dose (Mus musculus [1]) of 0.56%.

For `O[C@@H]1Cc2cccc(I)c2C[C@H]1N1CCC(c2ccccc2)CC1`, the Dose (Mus musculus [1]) was 1.03%, the Dose/g (Mus musculus [2]) was 0.23% and the Dose/g (Mus musculus [3]) was 2.56%. It also gave a Dose/g (Mus musculus [4]) of 6.26%.

For `O[C@H]1Cc2cccc([125I])c2C[C@@H]1N1CCC(c2ccccc2)CC1`, the Dose (Mus musculus [1]) was 0.06%.
